Runt-CBFb FRET: inhibitors of RUNX1 Runt–CBFb binding, primary screen, biochemical, FRET, Cerulean-Runt, Venus-CBFb, uHTS; Cerulean-Runt/Venus-CBFb FRET ratio 530/480, 1 h; inhibition, % at 20 µM; Runt-related transcription factor 1 (Homo sapiens) + Core-binding factor subunit beta …; 0.46% of 220,000 active; AID 1496, 2009;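 active = inhibition over about 50% at 20 µM in the single-dose screen, limit read from the data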
Target sequence (Q01196 whole entry, looked up): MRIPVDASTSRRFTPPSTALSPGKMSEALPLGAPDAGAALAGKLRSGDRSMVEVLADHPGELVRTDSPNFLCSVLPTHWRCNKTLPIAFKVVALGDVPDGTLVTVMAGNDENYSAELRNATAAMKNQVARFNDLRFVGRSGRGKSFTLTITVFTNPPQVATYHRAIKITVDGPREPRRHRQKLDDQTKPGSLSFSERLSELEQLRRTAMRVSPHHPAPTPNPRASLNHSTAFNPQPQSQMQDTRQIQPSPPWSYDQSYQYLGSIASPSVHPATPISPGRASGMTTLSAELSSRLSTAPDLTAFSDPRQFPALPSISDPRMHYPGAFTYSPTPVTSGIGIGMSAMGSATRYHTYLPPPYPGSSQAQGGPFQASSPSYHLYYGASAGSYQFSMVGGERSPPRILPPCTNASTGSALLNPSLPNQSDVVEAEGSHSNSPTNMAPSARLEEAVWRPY
Target sequence (Q13951 whole entry, looked up): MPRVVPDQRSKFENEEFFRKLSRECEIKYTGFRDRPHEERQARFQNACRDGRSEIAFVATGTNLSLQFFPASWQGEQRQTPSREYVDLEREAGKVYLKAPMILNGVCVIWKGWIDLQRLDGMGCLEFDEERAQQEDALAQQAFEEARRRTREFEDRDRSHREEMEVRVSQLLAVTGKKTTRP
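System: Cerulean-labeled Runt domain protein | Quantity: 100 nM of each labeled protein | Schedule: 1 h compound exposure, room temperature | Detection: Fluorescence energy transfer, 422 nm excitation, 530/480 nm emission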
RanGTP-Impb inh: inhibitors of RanGTP-importin-beta interaction, primary screen, biochemical, FRET, CFP-Ran, YFP-importin-beta, homogeneous; Ran GTPase (GTP-bound) - importin-beta complex; cell-free CFP-Ran/YFP-importin-beta FRET ratio; inhibition, % (no concentration beside the values); 1.1% of 300,000 active;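 active = more than half of the replicate wells show a fall in the fluorescence ratio signal beyond about 16%, limit read from the data, passing the limit was not always enough; inconclusive = exactly half of the replicate wells pass the set limit; inactive = fewer than half of replicates pass the limit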
IMP-1 inh: IMP-1 metallo-beta-lactamase inhibitors, primary screen, biochemical, epi-absorbance readout, Pseudomonas aeruginosa enzyme; metallo-beta-lactamase IMP-1 (Pseudomonas aeruginosa); purified IMP-1, nitrocefin hydrolysis, epi-absorbance fluorescence; inhibition, % at 5.6 µM; 0.45% of 290,000 active; AID 1556, 2009;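 active = inhibition above the mean plus 3 SD of all compounds in the same screening run, cut at about 4.5% in these data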
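System: purified IMP-1; amount: IMP-1 0.2 nM before substrate addition; compound: single dose, 5.6 µM; times: 25 °C, 15 min preincubation, 25 min reaction; signal: Epi-absorbance via hydrolysed-nitrocefin quenching of white-plate fluorescence, 480/530 nm, EDTA stop; benchmarks: DMSO with and without IMP-1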
VIM-2 inhibitor: VIM-2 metallo-beta-lactamase inhibitors, primary screen, biochemical, epi-absorbance readout, Pseudomonas aeruginosa enzyme. inhibition, % at 5.6 µM. purified VIM-2, nitrocefin hydrolysis, epi-absorbance fluorescence. 0.89% of 290,000 active;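 active = inhibition above the mean of all tested compounds plus 3 SD, cutoff set per screening run, cut at about 7.5% in these data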;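 note: red hydrolysis product quenches plate fluorescence so inhibitors raise well fluorescence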
Runt-SMMHC FRET: inhibitors of RUNX1 Runt–CBFb-SMMHC binding, primary screen, biochemical, FRET, Cerulean-Runt, Venus-CBFb-SMMHC, uHTS. Runt-related transcription factor 1 (Homo sapiens) + Core-binding factor subunit beta …. Cerulean-Runt/Venus-CBFb-SMMHC FRET ratio 530/480, 1 h. inhibition, % at 20 µM. 0.74% of 220,000 active. AID 1434, 2008;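 active = mean inhibition across duplicate retests at 20 µM reaching about 50%, limit read from the data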;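 note: inhibitors lower the FRET ratio by blocking Runt binding to CBFb-SMMHC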
Each line names hits and unclear results; the compound was inactive in the other large screens. An excerpt weighted towards active compounds, which were near 2.6% of everything screened.

O=c1[nH]c2ccccc2nc1-c1c[nH]c2ccccc12	RanGTP-Impb inh 48 (no result: Runt-CBFb FRET, Runt-SMMHC FRET)
NS(=O)(=O)c1ccc2c(c1)C1C=CCC1C(C1CC=CCC1)N2 (stereo not drawn)	IMP-1 inh 13
CC(=O)NS(=O)(=O)c1ccc(N2C(=O)c3ccccc3C2=O)cc1	RanGTP-Impb inh 20
Cc1cccn2c(=O)c3cc(S(=O)(=O)c4ccccc4)c(=N)n(Cc4cccnc4)c3nc12	RanGTP-Impb inh 139, VIM-2 inhibitor 10 (no result: Runt-CBFb FRET, Runt-SMMHC FRET)
COC(=O)Cn1cccc1C(=O)c1ccccc1	none
Cc1ccc(C2(C)NC(=O)N(Cc3c(C)noc3C)C2=O)cc1 (stereo not drawn)	none
Cc1cc(C)nc(-n2nc(C)cc2NC(=O)CN2CCC(C)CC2)n1	VIM-2 inhibitor 9.0
CCCCNC(=O)c1cc2c(=O)n3cccc(C)c3nc2n1C	none (no result: RanGTP-Impb inh, IMP-1 inh, VIM-2 inhibitor)
O=C(Nc1nc2c(s1)CN(Cc1ccccc1)CC2)C1CCC1	Runt-SMMHC FRET 130
CCOCCCNC(=S)NCCCNc1nc2c(C)cc(C)cc2cc1C#N	Runt-SMMHC FRET 91 (no result: RanGTP-Impb inh)
COc1ccc(Nc2nc3ccc(C)cc3cc2C#N)c(OC)c1	none
O=C(NC(=S)Nc1nc2c(s1)CCCC2)c1ccccc1	none
COc1ccccc1N/N=C/c1c(CO)cnc(C)c1O	none
O=C1CC(NS(=O)(=O)c2ccc([N+](=O)[O-])cc2)CN1c1cccc(F)c1 (stereo not drawn)	none (no result: Runt-CBFb FRET, IMP-1 inh, VIM-2 inhibitor, Runt-SMMHC FRET)
Cc1ccc(C)c(NC(=S)Nc2cccc3cnccc23)c1	VIM-2 inhibitor 11
Cc1ccc2nc(N3CCN(C)CC3)c(C#N)cc2c1	none
COCCNC(=O)/C(C#N)=C/c1c(N2CCN(c3cccc(Cl)c3)CC2)nc2c(C)cccn2c1=O	none (no result: Runt-CBFb FRET, Runt-SMMHC FRET)
Cc1cc(C)c2[nH]c(=O)c(CN(Cc3cccnc3)C(=S)NCCCN(C)C)cc2c1	VIM-2 inhibitor 9.3
COc1cccc(CNC(=O)c2cnc(-c3ccccn3)nc2C(F)(F)F)c1	RanGTP-Impb inh 29.5
Cn1c(N)c(C(=O)CSc2nc3ccccc3c(=O)n2CCCN2CCOCC2)c(=O)n(C)c1=O	none
COc1ccc(N2CC(NC(=O)N3CCc4ccccc43)CC2=O)cc1OC (stereo not drawn)	none
Cc1cccc2cc(CN(CCCN(C)C)C(=S)NCCc3ccccc3)c(=O)[nH]c12	none
CCN1CCc2c(sc(NC(=O)c3ccc(S(=O)(=O)N(C)CC4CCCO4)cc3)c2C(N)=O)C1 (stereo not drawn)	RanGTP-Impb inh 48.3 (no result: Runt-CBFb FRET, Runt-SMMHC FRET)
CCNC(=S)Nc1c(C)n(C)n(-c2ccccc2)c1=O	none
COc1ccc(S(=O)(=O)NC2CC3CCC2C3)cc1 (stereo not drawn)	none (no result: Runt-CBFb FRET, Runt-SMMHC FRET)
Cc1ccnc(N/C=C(\C#N)c2nc(-c3cccc(Br)c3)cs2)c1	RanGTP-Impb inh 56.2
CC(C)N1CCc2c(sc(NC(=O)c3ccc(S(=O)(=O)N(C)CC4CCCO4)cc3)c2C(N)=O)C1 (stereo not drawn)	RanGTP-Impb inh 71.9 (no result: Runt-CBFb FRET, Runt-SMMHC FRET)
CN(Cc1ccccc1)C(=O)Cn1cccc1C(=O)c1ccccc1	RanGTP-Impb inh 70
Cc1ccc(S(=O)(=O)/C(C#N)=C/c2c(N3CC(C)OC(C)C3)nc3ccccn3c2=O)cc1 (stereo not drawn)	none
Cc1c(NC(=S)Nc2ccc(Cl)cc2)c(=O)n(-c2ccccc2)n1C	none
CCN(CC)S(=O)(=O)c1ccc(C(C)NC(=O)Cc2c[nH]c3ccccc23)cc1 (stereo not drawn)	none (no result: Runt-CBFb FRET, Runt-SMMHC FRET)
N=c1c(S(=O)(=O)c2ccccc2)cc2c(=O)n3ccccc3nc2n1Cc1cccnc1	RanGTP-Impb inh 122 (no result: Runt-CBFb FRET, IMP-1 inh, VIM-2 inhibitor, Runt-SMMHC FRET)
Cc1ccc(NC(=O)CCCN2C(=O)/C(=C/C=C/c3ccccc3)SC2=S)cc1	IMP-1 inh 7.2
COc1ccc(C(=S)N2CCN(c3ccccc3C)CC2)cc1	none
CCNC(=O)/C(C#N)=C/c1c(N2CCN(c3ccccc3)CC2)nc2c(C)cccn2c1=O	RanGTP-Impb inh 20 (no result: Runt-CBFb FRET, Runt-SMMHC FRET)
Nc1cc(=O)[nH]c(SCC(=O)Nc2ccc(Oc3ccccc3)cc2)n1	RanGTP-Impb inh 32 (no result: Runt-CBFb FRET, Runt-SMMHC FRET)
